Experimental findings from ChEMBL document CHEMBL4257575, “Discovery of Novel Flavonoid Dimers To Reverse Multidrug Resistance Protein 1 (MRP1, ABCC1) Mediated Drug Resistance in Cancers Using a High Throughput Platform with "Click Chemistry"” (J Med Chem, 2018) are described below.

As usually defined, the IC50 is the concentration at which inhibition is half-maximal.

One data set concerns Mus musculus. Nature of the data set: Time duration at which plasma concentration stays above in vitro EC50 for MRP1 in Balb/c mouse at 10 mg/kg, iv measured up to 360 mins by LC-MS/MS analysis. Format: ADME, organism-based. To be noted: in vivo, 6 h. In short, it runs like this: (§1)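 Female Balb/c mice given 10 mg/kg i.v. (25G needle) of the HCl salt, 1.5 mg/mL in NMP:Cremorphol:Tween 80:H₂O (5:5:4.5:85.5). Cardiac-puncture blood under ether at 15–360 min, 3 mice per time point; plasma spun 16,000 g, stored −20°C. Methanol precipitation with [¹³C6]paclitaxel internal standard; LC-MS/MS, BEH C18, water/methanol with 0.1% formic acid gradient. Mean ± SEM.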

For data set [1], the species on record is Homo sapiens. The data set can be described thus: Effect on MRP1 expression in human 2008/MRP1 cells up to 5 uM after 3 days by FITC staining based flow cytometry. Format: functional, cell-based. (A flow cytometer gives signals particle by particle.)
The species entered for data set [2] is Homo sapiens. The data set can be described thus: Inhibition of P-gp in human LCC6MDR cells assessed as potentiation of paclitaxel-induced cytotoxicity by measuring fold reduction in paclitaxel IC50 at 1 uM after 5 days by MTS assay relative to paclitaxel alone. Format: cell-based. Background: Tetrazolium dyes change colour on reduction, which living cells bring about.

Data set [3] is filed under the species Homo sapiens. Nature of the data set: Effect on doxorubicin influx in human 2008/P cells at 2 uM incubated up to 60 mins by flow cytometric analysis. Format: functional, cell-based.
The species named for data set [4] is Homo sapiens. Nature of the data set: Effect on doxorubicin influx in human 2008/MRP1 cells at 2 uM incubated up to 60 mins by flow cytometric analysis. Format: functional, cell-based.
A short description of data set [5]: Plasma concentration in Balb/c mouse at 10 mg/kg, iv measured up to 360 mins by LC-MS/MS analysis. It counts as ADME, organism-based. To be noted: in vivo, 6 h, BLD = below limit of detection. A digest of the protocol:
as §1

Another data set relates to L929. Nature of the data set: Cytotoxicity against mouse L929 cells assessed as reduction in cell survival after 5 days by MTS assay. Format: cell-based. The settings on record: L929, 120 h.
A short description of data set [6]: Solubility in NMP/Cremorphol/Tween80/H2O (5:5:4.5:85.5) formulation. Format: physicochemical.
A short description of data set [7]: Cytotoxicity against human 2008/MRP1 cells assessed as cell survival at 2 uM after 5 days by MTS assay relative to control. It counts as cell-based. To be noted: read-out: Survival.
The next data set concerns MRP1. Nature of the data set: in vitro. To be noted: mouse, L929 cells (IC50) versus 2008/MRP1 cells (EC50).
The target of data set [8] is T1, Multidrug resistance-associated protein 1 (Homo sapiens, UniProt P33527). The data set can be described thus: Inhibition of MRP1 in human 2008/MRP1 cells assessed as effect on doxorubicin efflux at 2 uM up to 105 mins by flow cytometric analysis. Format: cell-based. In short, it runs like this: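 Efflux: cells preloaded with 20 µM DOX in supplemented RPMI1640 for 1 h at 37°C, washed, then kept with or without 2 µM modulator. […] Mean ± SEM; paired t test at each time point.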
T1 sequence (P33527 whole entry): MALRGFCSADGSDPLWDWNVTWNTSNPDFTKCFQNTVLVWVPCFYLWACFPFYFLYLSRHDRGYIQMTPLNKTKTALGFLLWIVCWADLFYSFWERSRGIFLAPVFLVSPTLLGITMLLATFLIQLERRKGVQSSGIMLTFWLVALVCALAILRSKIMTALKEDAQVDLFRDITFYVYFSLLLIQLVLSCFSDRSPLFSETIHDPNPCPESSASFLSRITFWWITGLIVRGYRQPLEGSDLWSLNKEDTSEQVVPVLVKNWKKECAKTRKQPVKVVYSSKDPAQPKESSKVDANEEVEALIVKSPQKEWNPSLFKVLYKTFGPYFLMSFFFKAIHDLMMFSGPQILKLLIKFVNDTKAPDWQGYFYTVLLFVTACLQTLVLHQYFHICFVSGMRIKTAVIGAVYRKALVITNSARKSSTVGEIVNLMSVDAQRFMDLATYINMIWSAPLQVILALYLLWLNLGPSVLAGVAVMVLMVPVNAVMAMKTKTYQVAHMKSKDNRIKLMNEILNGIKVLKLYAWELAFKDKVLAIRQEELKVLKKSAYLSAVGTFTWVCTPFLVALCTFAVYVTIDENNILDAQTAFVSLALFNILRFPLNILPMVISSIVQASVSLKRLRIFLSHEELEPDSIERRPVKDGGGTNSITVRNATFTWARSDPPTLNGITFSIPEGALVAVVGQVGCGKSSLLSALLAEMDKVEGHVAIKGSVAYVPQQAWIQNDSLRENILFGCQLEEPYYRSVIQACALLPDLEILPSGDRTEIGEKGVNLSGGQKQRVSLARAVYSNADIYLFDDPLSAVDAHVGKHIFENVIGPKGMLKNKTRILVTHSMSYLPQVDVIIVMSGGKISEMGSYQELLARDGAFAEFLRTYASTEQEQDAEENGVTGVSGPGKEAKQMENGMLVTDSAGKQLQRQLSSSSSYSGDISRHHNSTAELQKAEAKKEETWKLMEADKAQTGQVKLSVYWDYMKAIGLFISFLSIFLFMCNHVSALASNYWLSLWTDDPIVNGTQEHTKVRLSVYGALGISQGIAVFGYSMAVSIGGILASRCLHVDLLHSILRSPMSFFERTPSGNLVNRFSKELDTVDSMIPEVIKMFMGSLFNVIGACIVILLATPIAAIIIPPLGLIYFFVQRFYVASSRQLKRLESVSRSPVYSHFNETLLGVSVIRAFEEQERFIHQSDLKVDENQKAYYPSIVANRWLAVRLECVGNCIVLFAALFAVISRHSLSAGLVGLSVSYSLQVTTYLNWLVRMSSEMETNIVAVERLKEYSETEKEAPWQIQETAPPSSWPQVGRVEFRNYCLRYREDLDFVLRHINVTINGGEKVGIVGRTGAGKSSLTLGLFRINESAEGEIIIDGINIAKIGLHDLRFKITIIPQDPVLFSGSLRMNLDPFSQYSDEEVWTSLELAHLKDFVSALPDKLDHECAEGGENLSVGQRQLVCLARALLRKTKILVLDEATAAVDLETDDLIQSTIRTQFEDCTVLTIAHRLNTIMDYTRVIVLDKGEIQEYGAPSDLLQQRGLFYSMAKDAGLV

Data set [9] concerns the target T1, Multidrug resistance-associated protein 1. Nature of the data set: Inhibition of MRP1 in human 2008/MRP1 cells assessed as potentiation of doxorubicin-induced cytotoxicity by measuring cell survival at 2 uM after 5 days by MTS assay relative to control. Format: cell-based. The settings on record: 120 h. A digest of the protocol:
(§2)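 2008/MRP1 cells (retroviral human MRP1 transfectant; RPMI 1640, 10% FBS) at 4,000 per well, with 100 nM doxorubicin plus crude, unpurified click products in DMSO: 2 µM in the primary screen, 1 µM in the secondary. Incubated 5 days at 37 °C. MTS/PMS added for 2 h at 37 °C, absorbance read at 490 nm. % survival is relative to wells without DOX or product. Run in triplicate, at least three experiments.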

The target is the same in data set [10]. Nature of the data set: Inhibition of MRP1 in human 2008/MRP1 cells assessed as potentiation of doxorubicin-induced cytotoxicity by measuring cell survival at 1 uM after 5 days by MTS assay relative to control. It counts as cell-based. The settings on record: 120 h. In short, it runs like this:
as §2

Active and inactive are the calls of the source. The rule behind the calls is not given here.

With `Cl.O=c1cc(-c2ccc(OCCCc3cn(CCOCCOc4ccc5c(=O)cc(-c6ccccc6)oc5c4)nn3)cc2)oc2cc(F)ccc12`, the Time with Mus musculus is 90 min.

In the case of `O=c1cc(-c2ccc(OCCCc3cn(CCOCCOc4ccc5c(=O)cc(-c6ccccc6)oc5c4)nn3)cc2)oc2cc(F)ccc12` [listing 1 of 2 here], the outcome in the data set listed under Homo sapiens [1], in the data set filed under Homo sapiens [3] and in the data set listed under Homo sapiens [4] was inactive. Also, in the data set filed under Homo sapiens [2], the Ratio IC50 was 40.7.

`Cc1ccc2oc(-c3ccc(OCCOCCOCCOCCOCCOc4ccc(-c5cc(=O)c6cc(C)ccc6o5)cc4)cc3)cc(=O)c2c1`: in data set [5], the Cp result is listed as “Bld”. The IC50 in the data set with L929 is more than 100 µM. Also, in [6], the solubility result is “Insoluble”.

Take `O=c1cc(-c2ccc(OCCCc3cn(CCOCCOc4ccc5c(=O)cc(-c6ccccc6)oc5c4)nn3)cc2)oc2cc(F)ccc12` [listing 2 of 2 here]: in data set [7], the viability at 120 h, 2 µM came to 93%. Further, the selectivity ratio with MRP1 is more than 1890. For the same compound, in [8], the INH result is “Active”. Also, the Survival in [9] was found to be 41%; in data set [10], 49%. Further, the IC50 with L929 was more than 100 µM.

For `Cc1ccc2oc(-c3ccc(OCCCCc4cn(CCOCCOc5ccc(-c6cc(=O)c7ccccc7o6)cc5)nn4)cc3)cc(=O)c2c1`, the viability at 120 h, 2 µM in data set [7] was 85%. For the same compound, the selectivity ratio in the data set on MRP1 was more than 553. Further, the Survival in data set [9] was 20%; in data set [10], 25%. Also, the Ratio IC50 in the data set listed under Homo sapiens [2] amounted to 69. Besides, the IC50 with L929 is more than 57 µM.
